Screening data (PubChem)
UPR CHOP act – activators of apoptotic arm of unfolded protein response (CHOP) | CHO-CHOP luciferase reporter, UPR activation, luminescence; percent of tunicamycin response over DMSO baseline | activation, % at 10 µM | 330,000 tested, 0.34% active | AID 449763;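 active means at 10 µM dose, activation of 40% or more, normalized to positive control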;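 further: 100% = tunicamycin at 10 µg/mL and 0% = DMSO alone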
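Assay system: CHO-CHOP cells, stable luciferase reporter of PERK-eIF2a-CHOP signalling / Buffer or medium: F12 plus 10% serum / Compound dosing: one dose, 10 µM in 0.5% DMSO / Times: 6 h compound treatment, 37 °C / Technique: luciferase luminescence / Read-out: % reporter activation, DMSO baseline versus tunicamycin full activation / Benchmarks: tunicamycin and DMSO controls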
CHOP inh – CHOP inhibition in unfolded protein response | 220,000 tested, 3.8% active | inhibition, % at 10 µM | CHO-K1 CHOP-promoter luciferase, tunicamycin-induced, 15-18 h;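 active means compounds that reduced the stress-induced luciferase reporter signal by more than about 70% of percent inhibition, limit read from the data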;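 further: 0% = tunicamycin plus vehicle and 100% = wells without tunicamycin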
UPR XBP1 act – activators of adaptive arm of unfolded protein response (XBP1). CHO-XBP1 luciferase reporter, IRE1-XBP1 UPR activation, luminescence; percent of tunicamycin response, DMSO as zero. activation, % at 20 µM. 330,000 tested, 0.33% active. AID 463104;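 active means versus positive control, 20 µM dose yields 30% or more activation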;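 further: 100% = tunicamycin at 10 µg/mL and 0% = DMSO only wells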
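Material: CHO-XBP1 cells stably carrying IRE1-XBP1-driven luciferase reporter / Amount: 1000 cells per well / Compound: 20 µM, 1% DMSO / Times: 6 h treatment, 37 °C / Detection: luciferase luminescence / Measure: % activation of reporter signal versus tunicamycin and DMSO controls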
697 NFkB inh – lowers PMA/ionomycin-induced NF-kB signal in 697 B cells; 697 B-cell NF-kB luciferase reporter, 16 h; inhibition, % at 4 µM; 330,000 tested, 0.33% active; in the data active means inhibition above about 35%
Jurkat NFkB inh – lowers PMA/ionomycin-induced NF-kB signal in Jurkat cells | PMA/ionomycin-induced NF-kB luciferase reporter, luminescence | inhibition, % at 4 µM | 330,000 tested, 0.53% active; in the data active means inhibition above about 50%
UPR XBP1 confirm – confirmation of adaptive unfolded protein response (XBP1) activators | 1,000 tested, 63% active | CHO-XBP1 IRE1-XBP1 luciferase reporter, luminescence | activation, % at 20 µM | shares compounds with UPR XBP1 act;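 active means reporter signal at least 30% of the positive control's activation in two or more of four replicate wells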;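 further: plate controls were DMSO negative control for no effect and tunicamycin 10 µg/mL positive control for full effect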
An asterisk follows results filed as active; / = not tested or not shown. Only a selection was taken, and hits are over-represented in it overall.

SMILES	UPR CHOP act	CHOP inh	UPR XBP1 act	697 NFkB inh	Jurkat NFkB inh	UPR XBP1 confirm
Cc1ccc(C(=O)NCC(=O)NCc2ccc(Cl)cc2)s1	0	/	-1	29	-6	/
Cc1cccc(C)c1NC(=O)CNC(=O)c1ccc2c(c1)NC(=O)CS2	-1	/	-3	0	0	/
CN(C)c1ccc(/C=N/NC(=O)c2nnn(-c3nonc3N)c2CN2CCCCCC2)cc1	24	/	59*	-4	-4	20
O=C(NC1CCCCC1)c1cccc2c1C(=O)c1ccc(-c3ccc(OC(F)(F)F)cc3)cc1S2(=O)=O	28	/	75*	18	-36	67*
COc1ccc2cc3cc(C(=O)Nc4ccccc4N4CCN(C)CC4)oc3nc2c1	3	86*	40*	-43	22	13
O=C(COC(=O)c1ccc2[nH]c3c(c2c1)CCCC3)Nc1ccccc1Cl	-2	-29	52*	5	3	66*
O=C(Nc1cc(S(=O)(=O)N2CCOCC2)ccc1Cl)c1cc([N+](=O)[O-])ccc1Cl	1	/	69*	10	3	24
CCCCN1C(=O)/C(=C2/Sc3ccc(OC)cc3N2CC)SC1=S	8	/	94*	29	4	49*
CC(C)(C)c1csc(NC(=O)c2ccc(Cl)s2)n1	7	73*	30*	-128	-50	33*
CC(OC(=O)c1ccc2ncsc2c1)C(=O)NC1CCCCC1C (centres undefined)	0	/	-1	11	0	/
CC(C)(C)N1CC(OC(N)=O)C1	1	7	-5	1	18	/
Cn1c(=O)[nH]c(=O)c2c1nc(Sc1ccccc1)n2CCc1ccccc1	2	29	2	5	-2	/
O=C1CCc2cc(S(=O)(=O)NCc3ccc(F)cc3)cc3c2N1CCC3	-1	/	-7	6	-6	/
COc1ccc(OC)c(-c2nnc3n2N=C(c2ccc(OC)c(OCC4CC4)c2)CS3)c1	1	/	32*	-2	-6	35*
COc1ccc(-c2cc(C(F)F)n3ncc(C(=O)N4CCc5ccccc5C4)c3n2)cc1	-1	51	38*	7	-3	73*
O=C(CC1C[C@H](C(=O)N2CCCCC2)[C@@]2(CCc3ccccc3)c3[nH]c4ccccc4c3CCN2C1=O)NCCC1=CCCCC1 (some centres undefined)	40	/	126*	-1	-8	93*
CCC(=O)Nc1cccc(C(=O)/C=C/c2ccc(F)cc2)c1	9	-185	35*	-20	-7	53*
COC(=O)c1c(C)oc2ccc(N(C(=O)Oc3ccccc3)S(=O)(=O)c3ccc(Cl)c([N+](=O)[O-])c3)cc12	4	83*	32*	8	-4	139*
Cc1cc(C)c2c(c1)SC1=NC(c3ccccc3)(C(F)(F)F)NC(=O)N12 (centres undefined)	38	94*	46*	-35	-19	22
Cn1ncc(N=Cc2c(O)ccc3ccccc23)c1C(=O)Nc1cccc(Cl)c1	17	76*	99*	1	4	80*
CCCc1cc(C(=O)N/N=C/c2ccc(C)o2)c2ccccc2n1	0	17	-1	-9	19	/
Cc1ccc(C2=Nc3ccc(Br)cc3C(c3ccncc3)=NN2)cc1	4	31	37*	-18	-3	45*
COc1cc(OC)c(-c2nc(-c3ccncc3)no2)cc1OC	0	/	-2	25	9	/
c1ccc(-c2sc3ccccc3c2-c2ccc(OCCN3CCCC3)cc2)cc1	3	/	32*	4	6	19
Nc1c(C(=O)N/N=C/c2cccnc2)oc2nc(-c3ccccc3)cc(-c3ccco3)c12	1	-9	-1	-8	4	/
SMILES	UPR CHOP act	CHOP inh	UPR XBP1 act	697 NFkB inh	Jurkat NFkB inh	UPR XBP1 confirm
CCOC(=O)c1cnn(-c2ccccc2)c1NC(=O)CN1CCCCC1	-2	10	-4	-2	0	/
CC(=O)c1cccc(NC(=O)CCc2nnc3ccc(NCc4ccc5c(c4)OCO5)nn23)c1	3	/	3	16	-4	/
COC(=O)c1sc(NC(=O)c2c(OC)cccc2OC)c(C#N)c1C	2	7	2	8	10	/
Cc1noc(C)c1COc1ccc(CC(=O)NCCc2ccccn2)cc1	0	/	-3	14	-13	/
CC(NC(=O)CCc1nnc(Cc2cccc(C(F)(F)F)c2)o1)C1CC1 (centres undefined)	3	-8	0	-37	-35	/
COc1ccccc1NC(CC(=O)c1ccccc1)C(=O)OCC(=O)c1ccc(C)c(C)c1 (centres undefined)	2	3	36*	-197	-109	-2
Cc1ccc(-n2nc3c(N4CCC(C(=O)NCCc5cccs5)CC4)nnc(C)c3c2C)cc1	5	/	31*	-41	37	45*
Cc1cc(NC(=O)/C(C#N)=C/c2ccc(-c3ccc(SC(F)F)cc3)o2)n(-c2ccccc2)n1	36	56	37*	-46	-21	34*
Nc1nc(Nc2cccc(C(F)(F)F)c2)nc(C(F)(F)F)n1	1	-5	34*	-4	4	49*
C/C(=N/NC(=O)c1ccc(C)s1)c1cccc(NC(=O)COc2ccc(Cl)cc2C)c1	14	18	56*	16	-8	56*
COc1ccc(-c2csc(C3=C(O)CN(Cc4ccc(Cl)cc4)C3=N)n2)cc1OC	2	45	43*	-16	-32	134*
COc1ccc(S(=O)(=O)N(C)C)cc1NC(C)C(=O)Nc1cccc(C#N)c1 (centres undefined)	1	-14	1	9	5	/
COc1ccc(N(CC(=O)Nc2c(C)n(C)n(-c3ccccc3)c2=O)S(=O)(=O)c2ccccc2)cc1OC	1	0	90*	9	-4	1
COc1ccc(CC(=O)Oc2ccc(C(C)C)cc2)cc1S(=O)(=O)N1CCOCC1	0	/	-4	16	-12	/
O=C(C(=O)N1CCCCC1)c1c(-c2ccccc2)[nH]c2ccccc12	0	/	-3	4	1	/
Cc1ccc(SC(=O)COc2ccccc2C)cc1	4	75*	49*	25	5	17
COc1cc2[nH]c(=O)n(CCC(=O)N3CCN(Cc4ccccc4)CC3)c(=O)c2cc1OC	-1	-12	-2	0	-8	/
COc1cc2c(c(OC)c1OC)-c1ccc(N(C)CC(OC)OC)c(=O)cc1[C@@H](NC(C)=O)CC2	-2	/	-2	-197	47	/
